Source: PubChem BioAssay (The Scripps Research Institute Molecular Screening Center)
PLC-gamma1 inh = inhibitors of human phospholipase C gamma1; purified PLC-gamma1, fluorogenic substrate, fluorescence; inhibition, % at 12.2 µM; 370,000 tested, 0.84% active; P19174; AID 720700
ARFGAP1 inh = inhibits rat ARF GTPase activating protein 1 | Q62848 | Arfgap1-stimulated ARF1 GTP hydrolysis, GDP FP detection | inhibition, % at 16.5 µM | 360,000 tested, 0.26% active | AID 651572;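 active = inhibition above a per-plate limit, mean inhibition of low control wells plus 3 SD, cut at about 25% in these data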;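 also: 0% = DMSO wells with enzyme and 100% = wells lacking Arfgap1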
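Replicates: Single well per compound | Assay system: Truncated rat Arfgap1 GAP domain | Control set: No-Arfgap1 wells (100%) versus DMSO full-reaction wells (0%) | Times: Enzyme reaction 120 min at 25 °C after 20 min preincubation | Reagent: Human ARF1(Δ1-17)-GTP substrate | Measured by: Tracer-displacement fluorescence polarization with EDTA stop, 620/688 nm | Measure: Percent inhibition of Arfgap1-stimulated GTP hydrolysis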
HGIII-sPLA2 inh = Blocks human group III sPLA2 activity | Q9NZ20 | 370,000 tested, 0.56% active | QFRET BODIPY PC-A2 liposome hydrolysis, fluorescence | inhibition, % at 12.2 µM;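 active = inhibition above mean plus 3 SD of compounds lying within the high and low control bounds, cut at about 19% in these data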;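 also: 0% = median of test compound wells and 100% = no enzyme DMSO wells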
ASAP1 inh = blocks human ASAP1-stimulated Arf1 GTP hydrolysis | Q9ULH1 | GDP FP detection | inhibition, % at 16.5 µM | 360,000 tested, 0.19% active; in the data active = inhibition above about 25%;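 also: 0% = vehicle with enzyme and substrate and 100% = no enzyme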
Target sequence (Q9ULH1 325-724 limits assumed): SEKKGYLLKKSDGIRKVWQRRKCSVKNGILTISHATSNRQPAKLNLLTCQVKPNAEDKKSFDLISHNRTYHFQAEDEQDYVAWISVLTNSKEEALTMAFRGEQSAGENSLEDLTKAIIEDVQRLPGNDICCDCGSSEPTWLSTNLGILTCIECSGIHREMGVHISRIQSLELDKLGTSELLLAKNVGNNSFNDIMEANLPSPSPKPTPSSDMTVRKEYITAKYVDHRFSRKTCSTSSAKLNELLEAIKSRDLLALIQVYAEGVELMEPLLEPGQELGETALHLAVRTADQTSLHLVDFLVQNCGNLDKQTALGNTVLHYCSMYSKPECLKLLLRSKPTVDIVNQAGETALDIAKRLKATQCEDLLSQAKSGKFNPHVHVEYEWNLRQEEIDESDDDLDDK
PLCb3 inh = blocks human PLC-beta3 enzyme activity; Q01970; Purified PLC-beta3, fluorogenic substrate, fluorescence; inhibition, % at 12.2 µM; 370,000 tested, 0.18% active; AID 720704; in the data active = inhibition above about 11%;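 also: 0% = median of compound wells on plate and 100% = full blocker control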
PLCgamma1 ctr = inhibits human PLC-gamma1 in PLC-beta3 counter-screen. shares compounds with PLC-gamma1 inh. purified PLC-gamma1, fluorogenic substrate, fluorescence. inhibition, % at 12.3 µM. 3,300 tested, 3.1% active. AID 743258
PLCb3 confirm = confirmation of human PLC-beta3 inhibitors | 3,300 tested, 1% active | AID 743261 | purified PLC-beta3, fluorogenic substrate fluorescence | inhibition, % at 12.3 µM | shares compounds with PLC-gamma1 inh; in the data active = inhibition above about 11%
Numbers without * were called inactive; nt = not tested or not shown. Hits are enriched below; roughly 1.9% of the tested compounds scored in any of these assays. Rule as the data show it, unless noted: active = inhibition above about 9.5%; inactive = the rest.

SMILES	PLC-gamma1 inh	ARFGAP1 inh	HGIII-sPLA2 inh	ASAP1 inh	PLCb3 inh	PLCgamma1 ctr	PLCb3 confirm
OC1OC2COC(c3ccccc3)OC2C(O)C1O (stereo not given)	6	6	2	13	11*	-5	-4
CCOc1ccc(NC(=O)CSc2nc(=O)n(Cc3cccnc3)c3c2CCC3)cc1	0	18	-2	-1	-1	nt	nt
O=C(O)c1cccc(S(=O)(=O)NCC2COc3ccccc3O2)c1 (stereo not given)	9.8*	4	5	6	1	-8	-2
CC(C)(C)S(=O)(=O)N1Cc2cc(CO)ccc2[C@@H]1CCO	-5	-3	10	1	-8	nt	nt
Fc1cc(F)cc(NC(=S)NN2CCOCC2)c1	11*	-2	11	-4	8	0	0
CCOc1ccc(C(=O)Nc2ccc3c(c2)C(=O)NC3=O)cc1	1	-18	0	4	2	nt	nt
COCCn1c(SCC(=O)N2CCCC2)nc2c(c1=O)SCC2	7	13	8	14	11*	4	4
NS(=O)(=O)c1ccc(CCNS(=O)(=O)c2ccccc2)cc1	0	10	-1	-10	2	nt	nt
CCOc1ccc(NC(=O)c2cccc(NC(=O)c3ccccc3)c2)cc1	11*	-6	2	-4	-5	-5	-1
Cc1cccc(OCC(C)CN2CCC(C(O)(c3ccccc3)c3ccccc3)CC2)c1 (stereo not given)	1	nt	-15	nt	0	nt	nt
O=C(c1ccccc1NS(=O)(=O)c1ccc(Br)s1)N1CCCC1	9	9	4	0	11*	-5	-2
COc1cc(/C=N/NC(=O)c2ccc(C)nc2)cc([N+](=O)[O-])c1O	9.9*	6	3	-4	8	6	8
CCCN(C(=O)CCNC(=O)Cn1cnc2ccccc2c1=O)c1cccc(C)c1	11*	7	13	1	-3	-4	-4
CC1(C)Nc2ccc(O)cc2-c2c1ssc2=S	4	-7	5	8	2	nt	nt
C/C(=N\NC(N)=S)c1ccccc1	1	9	4	13	-5	nt	nt
CC(C)(C)OC(=O)N1CCC(NC(=O)c2nc[nH]c2C(=O)NC2CCN(C(=O)OC(C)(C)C)CC2)CC1	1	4	-5	17	-2	nt	nt
CN(CCc1ccccc1)C(=O)c1ccc(NC(=O)Cc2ccc(NC(=O)C3CCN(C(=O)C4CCCC4)CC3)cc2)cc1	10*	3	-45	-12	5	7	3
Cc1cc(NC(=O)CSc2cn(CC(=O)N(C(C)C)C(C)C)c3ccccc23)no1	12*	-3	5	-20	-4	-5	-1
CC1=NN(c2ccccc2)C(=O)C1	24*	24	11	0	10	7	8
COC(=O)c1ccc(Cl)c(NC(=O)CN(c2ccc(OC)cc2)S(=O)(=O)c2ccccc2)c1	13*	-4	-17	-2	8	-1	-5
CC(=O)Nc1ccc(NC(=O)c2ccc3sc([C@H]4C[C@H](O)[C@@H](CO)O4)nc3c2)cc1	3	3	-5	2	3	nt	nt
CCC(C)[C@H](NC(=O)[C@@H]1Cc2ccccc2CN1)C(=O)NCc1ccc(C)cc1 (stereo not given in full)	9.8*	8	0	0	-5	0	-1
CC(NC(=O)Cn1nc(C(=O)O)c2ccccc2c1=O)c1ccccc1 (stereo not given)	11*	-5	-5	0	12*	-2	1
CCc1ccc(NC(=O)C2=CC(c3cccs3)=NS(=O)(=O)N2C)cc1	16*	9	14	-4	4	-8	-3
O=C(NCCN1CCC(n2c(=O)[nH]c3cc(Cl)ccc32)CC1)c1ccc(F)cc1	5	7	-17	5	5	nt	nt
CCO[C@H]1OC(C(=O)N2CCN(C)CC2)=C[C@@H](c2ccc3c(c2)OCO3)[C@@H]1CCCO	7	-18	1	-4	20*	-4	1
